Measurements taken from ChEMBL document CHEMBL1125722 (J Med Chem, 1991).
Activity calls are given as the source filed them. The rule behind the calls is not given here.

Assays:
D(2) dopamine receptor [1] = target: T1, D(2) dopamine receptor (Rattus norvegicus, UniProt P61169); assay: Neuroleptic activity in terms of [3H]spiroperidol binding to Dopamine receptor D2 in rat striatal membrane.; format: cell membranes
Summary of the method: (§1)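 Striatal membranes from male Sprague-Dawley rats (1.4 mg protein/mL) were used in 50 mM Tris-HCl pH 7.1 with 0.1% ascorbate, 10 μM pargyline, 120 mM NaCl, 5 mM KCl and 1 mM each of CaCl2 and MgCl2. Incubation was with […], 20 min at 37 °C. Nonspecific binding was defined by 10⁻⁶ M haloperidol, with filtration and scintillation counting.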

Monkey [2] = assay: Antagonist action in tail-flick antagonism vs morphine, in rhesus monkeys. Compound was injected subcutaneously; Not active; format: functional, organism-based; conditions: Cercopithecidae
Rattus norvegicus [3] = species on record: Rattus norvegicus; assay: Tail-flick assay was performed to determine antinociceptive profile of the compound.; format: functional; design: unit not given here
Rattus norvegicus [4] = species on record: Rattus norvegicus; assay: Agonist/antagonist and antinociceptive profile was assessed in a hotplate assay.; format: functional
Rattus norvegicus [5] = assay: Effective dose for apomorphine induced circling behavior was determined in rats after subcutaneous administration of the compound.; format: functional
Rattus norvegicus [6] = assay: Antagonist and antinociceptive profile was evaluated in a paraphenylquinone assay after subcutaneous injection.; format: functional
Monkey [7] = assay: Antagonist action in tail-flick antagonism vs morphine, in rhesus monkeys. Compound was injected subcutaneously.; format: functional; conditions: Cercopithecidae, in Macaca mulatta, sc
Mu-type opioid receptor [8] = target: T2, Mu-type opioid receptor (Rattus norvegicus, UniProt P33535); assay: Opioid activity in terms of inhibition of [3H]dihydromorphine binding to Opioid receptor mu 1 in rat brain membrane.; format: cell membranes
Summary of the method: (§2)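 Whole-brain membranes, cerebellum removed, from male Sprague-Dawley rats (1 mg protein/mL) in 50 mM Tris-HCl pH 7.4 were preincubated 60 min at 25 °C. [3H]dihydromorphine was added to a […], with varying drug concentrations, for 60 min at 25 °C. Nonspecific binding was defined by 10⁻⁵ M naloxone, with GF/B filtration and scintillation counting.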

D(2) dopamine receptor [9] = target: T1, D(2) dopamine receptor; assay: Neuroleptic activity in terms of [3H]spiroperidol binding to dopamine receptor D2 in rat striatal membrane.; format: cell membranes; summary of the method: as §1
Mu-type opioid receptor [10] = target: T2, Mu-type opioid receptor; assay: Opioid activity in terms of inhibition of [3H]dihydromorphine binding to opioid receptor mu in rat brain membrane.; format: cell membranes; summary of the method: as §2
Rattus norvegicus [11] = assay: Effective dose for apomorphine induced circling behavior was determined in rats after subcutaneous administration of the compound; format: functional; conditions: sc
Monkey [12] = assay: Antagonist action in tail-flick antagonism vs morphine, in rhesus monkeys, compound was injected subcutaneously; Not Active; format: functional, organism-based; conditions: Cercopithecidae
Rattus norvegicus [13] = species on record: Rattus norvegicus; assay: Agonist/antagonist and antinociceptive profile was assessed in a hotplate assay
Rattus norvegicus [14] = assay: Antagonist and antinociceptive profile was evaluated in a paraphenylquinone assay after subcutaneous injection; conditions: sc
[15] = Rattus norvegicus, read-out: ED50
[16] = Rattus norvegicus, sc, read-out: ED50

T1 sequence (P61169 whole entry): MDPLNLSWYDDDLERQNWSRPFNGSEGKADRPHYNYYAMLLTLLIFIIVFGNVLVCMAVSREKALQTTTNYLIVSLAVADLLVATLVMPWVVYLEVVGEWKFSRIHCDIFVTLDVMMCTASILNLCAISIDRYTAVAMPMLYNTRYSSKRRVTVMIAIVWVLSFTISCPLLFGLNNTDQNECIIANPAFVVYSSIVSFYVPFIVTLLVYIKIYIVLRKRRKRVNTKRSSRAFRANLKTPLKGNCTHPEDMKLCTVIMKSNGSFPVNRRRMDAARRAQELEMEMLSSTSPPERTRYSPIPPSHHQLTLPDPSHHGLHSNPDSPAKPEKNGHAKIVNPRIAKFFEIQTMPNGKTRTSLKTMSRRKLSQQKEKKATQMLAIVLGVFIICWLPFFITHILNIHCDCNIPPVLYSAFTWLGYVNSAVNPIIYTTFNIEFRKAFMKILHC
T2 sequence (P33535 whole entry): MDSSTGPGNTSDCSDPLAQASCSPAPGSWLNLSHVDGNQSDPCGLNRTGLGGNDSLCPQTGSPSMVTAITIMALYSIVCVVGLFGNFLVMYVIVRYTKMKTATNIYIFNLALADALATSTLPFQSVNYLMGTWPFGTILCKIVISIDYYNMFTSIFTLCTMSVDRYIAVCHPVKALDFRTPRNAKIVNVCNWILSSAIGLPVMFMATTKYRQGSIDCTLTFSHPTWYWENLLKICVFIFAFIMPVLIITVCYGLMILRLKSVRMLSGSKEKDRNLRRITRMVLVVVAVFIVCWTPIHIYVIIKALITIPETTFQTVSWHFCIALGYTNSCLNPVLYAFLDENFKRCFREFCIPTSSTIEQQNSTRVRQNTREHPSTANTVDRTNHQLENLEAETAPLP

SMILES	IC50 (D(2) dopamine receptor [1]) [µM]	Activity (Rattus norvegicus [3])	ED50 (Rattus norvegicus [4]; [15]) [µmol/kg]	ED50 (Rattus norvegicus [6]; [16]) [µmol/kg]	ED50 (Rattus norvegicus [5]) [µM/kg]	further results
CCC(=O)O[C@]1(c2ccccc2)CCN(CCCC(=O)c2ccc(F)cc2)C[C@H]1C	0.147	>60.8	> 72.9	2.9		ED50 (Monkey [2]): inactive; ED50 (Rattus norvegicus [5]; [16]): > 12 µmol/kg
CCC(=O)O[C@@]1(c2ccccc2)CCN(CCCC(=O)c2ccc(F)cc2)CC1C (mixture of isomers)	0.0538	1.7	1.6	0.2	3.9	ED50 (Monkey [7]): > 60.8 µmol/kg; IC50 (Mu-type opioid receptor [8]): 0.0095 µM
CCC(=O)O[C@@]1(c2ccccc2)CCN(CCCC(=O)c2ccc(F)cc2)CC1C (single isomer, unassigned; (+))		0.8			1.6	IC50 (D(2) dopamine receptor [9]): 0.0433 µM; IC50 (Mu-type opioid receptor [10]): 0.0061 µM; ED50 (Rattus norvegicus [4]): 0.9 µM/kg; ED50 (Rattus norvegicus [6]): 0.2 µM/kg
O=C(CCCN1CCC(O)(c2ccc(Cl)cc2)CC1)c1ccc(F)cc1 [HALOPERIDOL]						ED50 (Rattus norvegicus [11]): 0.1 µmol/kg
CN1CC[C@]23c4c5ccc(O)c4O[C@H]2[C@@H](O)C=C[C@H]3[C@H]1C5 [MORPHINE]		10.6				ED50 (Monkey [12]): inactive; ED50 (Rattus norvegicus [13]): 2.9 µmol/kg; ED50 (Rattus norvegicus [14]): 0.4 µmol/kg
